MsrA act: activators of bovine methionine sulfoxide reductase A. activation, % at 10.6 µM. AID 602163. purified bovine MsrA, absorbance read-out. 360,000 compounds, 0.3% hits; in the data active = activation above about 7.5%;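 note: 0% = vehicle and 100% = reference activator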
ASAP1 GAP inh: inhibitors of human ASAP1 ArfGAP activity; ASAP1-stimulated ARF1 GTP hydrolysis, GDP FP detection; Q9ULH1; inhibition, % at 16.5 µM; 360,000 compounds, 0.19% hits; in the data active = inhibition above about 25%;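 note: 0% = vehicle with enzyme and substrate and 100% = no enzyme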
Target sequence (Q9ULH1 325-724 limits assumed): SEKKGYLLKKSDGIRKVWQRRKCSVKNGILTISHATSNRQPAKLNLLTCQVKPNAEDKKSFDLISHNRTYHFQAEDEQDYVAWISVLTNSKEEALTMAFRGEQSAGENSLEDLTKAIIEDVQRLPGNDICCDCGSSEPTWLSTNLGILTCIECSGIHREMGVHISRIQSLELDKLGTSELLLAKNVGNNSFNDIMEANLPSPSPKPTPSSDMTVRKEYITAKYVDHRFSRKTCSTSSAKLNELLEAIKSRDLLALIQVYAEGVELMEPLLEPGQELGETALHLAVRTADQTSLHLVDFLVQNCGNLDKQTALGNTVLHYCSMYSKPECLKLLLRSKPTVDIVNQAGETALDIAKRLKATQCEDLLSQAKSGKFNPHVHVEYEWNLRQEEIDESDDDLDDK
MsrA inh: bovine MsrA inhibition. purified bovine MsrA, absorbance read-out. inhibition, % at 15.5 µM. 360,000 compounds, 0.75% hits. AID 651718;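 note: 0% = vehicle wells with enzyme and 100% = reference inhibitor wells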
ARFGAP1 inhibitor: inhibits rat ARF GTPase activating protein 1 | Q62848 | Arfgap1-stimulated ARF1 GTP hydrolysis, GDP FP detection | inhibition, % at 16.5 µM | 360,000 compounds, 0.26% hits | AID 651572;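 active = inhibition above a per-plate limit, mean inhibition of low control wells plus 3 SD, cut at about 25% in these data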;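 note: 0% = DMSO wells with enzyme and 100% = wells lacking Arfgap1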
Target sequence (Q62848 1-136 limits assumed): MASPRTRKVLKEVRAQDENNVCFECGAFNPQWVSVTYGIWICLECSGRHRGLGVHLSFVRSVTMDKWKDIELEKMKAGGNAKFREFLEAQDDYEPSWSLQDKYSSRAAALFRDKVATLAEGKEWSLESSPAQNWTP
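Material: rat Arfgap1 GAP domain (His6, aa 1-136), purified enzyme. Also added: human ARF1(Δ1-17)-GTP substrate. Compound dosing: 16.5 µM single point, 1.26% DMSO. Timing: enzyme reaction 120 min at 25 °C after 20 min preincubation. Signal: GDP detection by fluorescence polarization. Read-out basis: percent inhibition of GAP-stimulated GDP formation, scaled between DMSO and no-Arfgap1 medians.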
MsrA conf: confirmation of bovine MsrA inhibitors; 2,300 compounds, 41% hits; shares compounds with MsrA inh; purified bovine MsrA, absorbance read-out; inhibition, % at 15.5 µM; AID 651822;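 note: coupled to thioredoxin reductase with NADPH and selenocystamine and DMSO as substrate; 0% = vehicle only and 100% = full effect of reference inhibitor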
Numbers without * were called inactive; . = no result given. In the library only some 1.4% were active in any assay of this set; here they are far more common. Cut-off read from the data, not from the text of the source, unless noted: active = inhibition above about 4.5%; inactive = the rest.

SMILES	MsrA act	ASAP1 GAP inh	MsrA inh	ARFGAP1 inhibitor	MsrA conf
CC(SC(C)C(=O)NN=Cc1c[nH]c2ccccc12)C(=O)NN=Cc1c[nH]c2ccccc12 (configuration not stated)	-2.0	3.7	5.0*	0.5	0.9
C=CCc1c(C)nc(C)nc1N/N=C/c1ccccc1	-3.5	9.7	4.7*	4.1	4.8*
CC(=O)Nc1nc2nc(-c3ccccc3)cc(-c3ccccc3)n2n1	-13.4	7.3	2.7	11.1	.
O=C(c1ccccc1)c1ccc(N2CCN(C(=O)c3ccc(F)cc3F)CC2)c(F)c1	-1.4	0.7	-0.9	7.1	.
CCOc1cc(/C=N/NC(=O)c2cccs2)ccc1OC(=O)N1CCOCC1	-5.0	15.9	4.8*	-2.1	2.5
COc1ccc(/C=C2\SC(=O)N(CCNC(=O)C3CSC4(C)CCC(=O)N34)C2=O)cc1 (configuration not stated)	-7.5	17.5	6.4*	-3.2	3.0
N#Cc1c(SCC(=O)O)nc(N2CCCCC2)c2c1CCCC2	-3.1	-9.2	2.6	2.0	.
COc1cc(/C=C/c2cc(C(F)(F)F)[nH]c(=O)n2)cc(OC)c1OC	-12.7	-4.0	5.6*	4.6	3.0
c1ccc2c(c1)CCCN2c1nc2ccccc2n2cnnc12	-12.5	12.4	12.0*	11.8	12.2*
CCOC(=O)c1c(-c2ccccc2Cl)csc1NC(=O)c1cc(S(=O)(=O)N2CCOCC2)ccc1C	-3.5	-1.2	0.5	2.0	.
Nc1ccc(C(=O)N/N=C\C=C\c2cccc([N+](=O)[O-])c2)cc1	-9.8	-8.2	9.9*	9.9	6.8*
c1ccc(Nc2nc3ccccc3n3nnnc23)cc1	-1.8	-3.1	8.1*	5.2	4.9*
COc1ccc(-c2csc3nc(C)n(-n4cccc4)c(=O)c23)cc1	-2.4	6.7	8.6*	2.8	3.5
O=C(Nc1cccc(C(=O)O)c1)/C(=C\c1ccc2c(c1)OCO2)NC(=O)c1ccccc1	-6.3	-1.1	5.5*	-11.5	2.8
Cc1csc(N2C(=O)C3C4CCC(O4)C3C2=O)n1 (configuration not stated)	-2.4	-3.0	0.5	-2.2	.
C[n+]1ccccc1/C=C/c1ccc(F)c(F)c1	-1.7	-0.7	4.0	1.4	.
Cc1cccc(NS(=O)(=O)c2nnc(NC(=O)C3CCCCC3)s2)c1	-0.1	2.7	1.5	-12.8	.
Cn1c(=O)n(C)c2cc(/C=N/N=C3/NC(=O)C(CC(=O)O)S3)ccc21 (configuration not stated)	-7.8	13.2	6.2*	3.9	6.7*
CCc1nc2ccc(C(=O)N(CC)CCN(C)C)cn2c1N(C)C(=O)c1cccc(OC)c1	-2.2	2.0	-0.4	-4.8	.
O=c1nc(N2CCOCC2)nc(N/N=C/c2ccc3c(c2)OCO3)[nH]1	-1.7	-5.2	5.5*	-5.0	1.6
CNC(=O)c1cc2ccc(OC)cc2oc1=O	-4.3	-4.4	5.2*	2.2	5.7*
C/C(=N\N=C1\NC(=O)C(CC(=O)Nc2ccccc2F)S1)C1CCCCC1 (configuration not stated)	-1.4	-6.1	-0.4	4.8	.
COc1cc2c(cc1C=O)OC(C)C2 (configuration not stated)	-3.8	8.9	1.0	-6.6	.
O=C(N/N=C/c1ccc([N+](=O)[O-])cc1)c1[nH]ncc1Br	-11.3	2.7	4.9*	7.3	3.4
O=C(N/N=C/c1c[nH]c2ccccc12)c1ccn(Cc2ccc(Cl)cc2Cl)n1	-1.5	4.6	1.7	7.2	.
SMILES	MsrA act	ASAP1 GAP inh	MsrA inh	ARFGAP1 inhibitor	MsrA conf
Cc1ccc(C(=O)OCc2nnc(-c3ccccc3)o2)s1	-5.3	0.2	0.8	-8.1	.
O=C(Nc1ccccc1)N1CCN(c2nc3ccccc3s2)CC1	-0.7	-1.1	0.8	-2.8	.
C/C(=N/O)c1cc(C(C)(C)C)c(O)c(C(C)(C)C)c1	-7.0	-12.9	11.9*	6.0	11.4*
C/C(=N\Nc1ccc(C(=O)O)cc1)c1ccc(Br)cc1	-4.5	-4.0	4.8*	-15.3	6.4*
CCOc1ccc(C(O)c2nccn2Cc2ccccc2)cc1 (configuration not stated)	-7.8	3.6	8.8*	-5.0	4.5
O=[N+]([O-])c1ccc(Cl)c(-c2ccc(/C=N/n3cnnc3)o2)c1	-9.4	5.4	5.2*	6.4	6.0*
CC(=O)Nc1c([N+](=O)[O-])cc2c3c(cccc13)CC2	-9.6	-8.2	1.7	16.5	.
O=C1c2ccccc2C(c2nnnn2Cc2ccccc2)N1C1CC1 (configuration not stated)	-3.1	-3.2	-0.7	3.5	.
Cc1cnc(C(=O)OCC(=O)Nc2cccc(C)c2C)cn1	-5.5	6.1	0.4	-7.3	.
COC(=O)CSc1nnc2n(C3CCCCC3)c(=O)c3c4c(sc3n12)CCCC4	-2.8	-3.7	-0.2	13.9	.
O=[N+]([O-])c1ccc(N=NN(CCO)CCO)cc1	-13.4	-3.8	5.3*	-4.1	2.4
COc1c(O)ccc(/C=N/NC(=O)c2ccc3c(c2)OCCO3)c1[N+](=O)[O-]	-6.2	-1.4	7.2*	-8.5	4.4
O=S(=O)(c1cccc2cccnc12)N1CCN(Cc2ccccc2)CC1	-7.6	5.5	0.2	2.9	.
Oc1c(Br)cc(/C=N/Nc2ccc(Cl)nn2)cc1Br	-6.2	5.1	5.9*	-4.1	3.4
CC(C)OCCCNC(=O)NC(=O)c1ccc(Cl)cc1	0.1	7.1	0.0	-3.0	.
O=C(N/N=C/c1ccc[nH]1)c1cccnc1	-5.2	-4.4	5.7*	2.1	5.2*
Cc1cccc(NC(=O)CSc2nnc(-c3ccc(S(=O)(=O)N4CCCC4)cc3)o2)c1	-1.1	.	.	.	.
O=c1cc(-c2ccc(O)c(O)c2)oc2c(C3O[C@H](CO)[C@@H](O)[C@H](O)[C@H]3O)c(O)cc(O)c12 (some centres not stated)	-4.0	-5.0	5.6*	-1.5	4.0
CN(CCO)c1cc(N(C)CCO)c([N+](=O)[O-])cc1[N+](=O)[O-]	-16.0	-0.5	3.6	-0.5	.
Cc1ccc(C(=O)N/N=C\c2ccccc2[N+](=O)[O-])cn1	-4.2	6.4	-1.3	-0.8	.
COc1cc(/C=N/NC(=O)c2ccc(C)nc2)cc([N+](=O)[O-])c1O	-9.1	-3.6	5.3*	5.6	3.9
C[C@H](NC(=O)c1[nH]cnc1C(=O)Nc1ccc(CNC(=O)OC(C)(C)C)cc1)C(=O)OC(C)(C)C	0.5	10.4	-0.2	2.1	.
CCOc1cc(/C=C2/C(=O)ON=C2C)cc(Br)c1O	-11.5	-10.3	5.0*	-5.8	2.7
N#CC(C#N)=C1NC(N)=C(C#N)C(c2ccccc2)=C1C#N	-3.6	3.3	7.2*	2.1	6.7*
COc1cc(OC)c(OC)cc1CN1CCN(S(=O)(=O)c2ccc(NC(C)=O)cc2)CC1	-4.0	1.5	-0.1	-9.7	.
CC(=O)Nc1cccc(C(=O)N/N=C/c2c[nH]c3ccccc23)c1	-4.0	15.6	5.8*	-0.2	2.5
COc1ccc(CCNc2c3ccccc3nc3ccccc23)cc1OC	-12.5	-3.4	-1.6	-7.5	.
CN(c1ccccc1)c1ccc(/C=C(\CCC(=O)O)c2nc3ccccc3s2)cc1[N+](=O)[O-]	-0.7	1.6	1.3	-28.8	.

High-throughput results (PubChem)
